ChEMBL document CHEMBL1127304, “The discovery of novel, structurally diverse protein kinase C agonists through computer 3D-database pharmacophore search. Molecular modeling studies” (J Med Chem, 1994)

target: T1, Protein kinase C alpha type (Homo sapiens, UniProt P17252); assay: (§1) Binding affinity with protein kinase C (PK-C) alpha bound to labeled [20-3H]-PDBU at a conc of 30 ug/mL
How it was run: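 Competitive displacement of [20-³H]phorbol 12,13-dibutyrate bound to PK-C α, with each ligand at a single concentration of 30 μg/mL in media. The read-out is percent inhibition of bound [³H]PDBU.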

| Structure (SMILES) | inhibition [%] |
| --- | --- |
| COc1cccc2c1C(=O)c1c(O)c3c(c(O)c1C2=O)C[C@@](O)(/C(CO)=N/NC(=O)c1ccc(Cl)c(Cl)c1)C[C@@H]3OC1CC(N)C(O)C(C)O1 (stereo partly specified) | 30 |
| CC(=O)C(C(=O)CCSCCO)C(SCCO)c1ccc(Cl)c(Cl)c1 (stereo unspecified) | 30 |

The remaining lines, values ahead:

| inhibition [%] | Structure (SMILES) |
| --- | --- |
| 30 | O=C1c2c(NCCCNCCO)cccc2C(=O)c2c(NCCCNCCO)ccc(O)c21 |
| 25 | O=C1c2cccc(O)c2C(=O)c2c(OCCN(CCO)Cc3ccccc3)cccc21 |
| 27 | CC(=O)O[C@@H]1CC2C(C)(C)C(=O)C=CC2(C)C2CCC3(C)C(=CCC3C(CO)CCC(O)C(=O)C(C)(C)O)C21 (stereo partly specified) |
| 34 | O=C1c2cccc(O)c2C(=O)c2c(OCCN(CCO)Cc3ccccc3)ccc(O)c21 |

target: T1, Protein kinase C alpha type; assay: as §1

| Ki [µM] | Structure (SMILES) |
| --- | --- |
| 7.8 | O=C1c2ccccc2C(=O)c2c(Nc3ccc(S(=O)(=O)N(CCO)CCO)cc3)ccc(O)c21 |
| 37.7 | CC(=O)OC[C@@]1(C)C(OC(C)=O)CC[C@]2(C)[C@H](CC(OC(C)=O)C3=CCOC3=O)[C@](C)(CO)CC[C@H]21 (stereo partly specified) |
| 12.9 | O=C(OCC(O)C(OC(=O)c1ccccc1)C(CO)OC(=O)c1ccccc1)c1ccccc1 (stereo unspecified) |
| 26.6 | O=C1c2ccccc2C(=O)c2c(Nc3cccc(S(=O)(=O)N(CCO)CCO)c3)ccc(O)c21 |

| Structure (SMILES) | Ki [µM] |
| --- | --- |
| C[C@]12C/C(=C/N(CCO)CCO)C(=O)C[C@@H]1CC[C@@H]1[C@@H]2CC[C@]2(C)[C@@H](O)CC[C@@H]12 | 16.1 |
